The target of data set [1] is T1, SELENOK U92C (Homo sapiens, UniProt Q9Y6D0, U92C).
T1 sequence (Q9Y6D0 2-94 U92C): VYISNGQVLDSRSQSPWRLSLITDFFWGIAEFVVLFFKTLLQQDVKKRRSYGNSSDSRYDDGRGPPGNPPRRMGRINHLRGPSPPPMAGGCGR
Nature of the data set: steady-state FP anisotropy, DDM desolvation of SELENOK U92C. It counts as binding. The settings on record: solubilized in 1.3 mM DDM. Summed up: (§1)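 Human proteins expressed as MBP fusions and purified in 1.3 mM DDM, which was the starting detergent concentration. Each was labelled with Texas Red C2 maleimide on its single accessible cysteine (C92 in SELENOK, C174 in SELENOS). Samples were diluted in wells with DDM buffers to 200 nM protein in 200 mM NaCl, 50 mM HEPES pH 7.4, 24°C. FP read at […] after 15 min equilibration; 24 h endpoints at 4°C. rmin extrapolated to lowest DDM.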

Data set [2] concerns the target T2, SELENOS U188S (Homo sapiens, UniProt Q9BQE4).
T2 sequence (Q9BQE4 with tags, fused parts or gaps): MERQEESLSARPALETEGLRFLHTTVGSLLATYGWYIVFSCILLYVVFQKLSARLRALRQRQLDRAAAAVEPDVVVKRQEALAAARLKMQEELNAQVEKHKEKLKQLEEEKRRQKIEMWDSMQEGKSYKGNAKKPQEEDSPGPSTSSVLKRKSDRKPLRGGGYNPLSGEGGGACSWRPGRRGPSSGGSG
The experiment in a line: steady-state FP anisotropy, DDM desolvation of SELENOS U188S. The format is binding. The settings on record: solubilized in 1.3 mM DDM. Summed up: as §1

The target of data set [3] is α-helical proteins. Nature of the data set: FP anisotropy, DDM proteomicelles of the α-helical proteins. It counts as binding, Homo sapiens. The conditions noted are these: 200 mM NaCl, 50 mM HEPES, pH 7.4, 24°C. The method in brief:
as §1

For data set [4] the following is noted: in water; ref Anatrace, [29], [63]; cited from earlier work.

On to `CCCCCCCCCCCCO[C@@H]1O[C@H](CO)[C@@H](O[C@H]2O[C@H](CO)[C@@H](O)[C@H](O)[C@H]2O)[C@H](O)[C@H]1O` [DDM, n-dodecyl-β-D-maltoside], for which the “rotational diffusion coefficient, Dr fast” value in data set [1] is on record as ~ 1.3×10^8 s^−1; in data set [2], ~ 1.1×10^8 s^−1. Moreover, the rmin was 0.095 ± 0.002 in data set [1] (200 nM protein) and 0.103 ± 0.002 in data set [2] (200 nM protein). The “apparent Kd relative to the CMC” value in data set [3] is “greater than the CMC”. For the same compound, the “Aggregation number, Nagg” value in data set [4] is recorded as ~78–149.
